Laboratory results published in article PMC4120251 (Journal of Alzheimer's disease : JAD, 2013).
Where two headings read alike, the source gives them in different places.

What was measured:
[1] = type: in vivo, mouse; conditions: ApoE null mice
IL-6 = IL-6 ELISA in TBS soluble brain homogenate; type: in vivo; conditions: APP/PS1ΔE9 mice, 50 μg/mouse RO 3 times a week for 6 weeks, p < 0.05
Outline: (§1)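 Saline-perfused cortex and hippocampus were homogenized in 15 volumes of ice-cold TBS (pH 7.4) with protease inhibitors. Homogenate was spun at 20,000g for 20 min at 4°C, and the supernatant (TBS-soluble fraction) was assayed with a commercial sandwich ELISA following the kit protocol. Values were normalized to total protein (BCA). Mice were 4-month-old males; controls received an equal volume of saline.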

[2] = tested on: Iba-1 activated microglia; test: Activated microglia by Iba-1 immunostaining; type: in vivo; conditions: APP/PS1ΔE9 mice, 50 μg/mouse RO 3 times a week for 6 weeks, n = 8
Outline: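 Right hemisphere fixed in buffered formaldehyde after saline perfusion under ketamine/xylazine. Free-floating 30 μm sections were stained with rabbit polyclonal anti-Iba-1 (1:250) and a Vectastain rabbit IgG kit. Four coronal sections per brain were imaged and converted to grayscale. Iba-1-positive area was measured over cortex and hippocampus and expressed as burden (% stained surface of total area). Mice were 4-month-old males.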

[3] = in vivo; cited from earlier work
U251 astrocytes [4] = test: Cell viability, MTT assay; type: cell-based, human; conditions: U251 cells, 0 to 10 μg/ml, 24 h, n = 4
Outline: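 U251-MG astroglioma cells were grown in DMEM/Ham's F-12 with 10 mM HEPES, 2 mM L-glutamine, penicillin/streptomycin and 10% FBS. Cells were exposed to test compound for 24 h, and viability was read by MTT reduction using a TOX-1 kit.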

[5] = Plasma total cholesterol in APP/PS1ΔE9 mice; type: in vivo, mouse; conditions: peptide group before treatment, mean ± SEM, n = 8
Outline: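 Plasma total cholesterol was determined colorimetrically with Infinity cholesterol reagent at baseline and after 6 weeks of treatment. Mice were 4-month-old male transgenics.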

TNF-α = TNF-α ELISA in TBS soluble brain homogenate; type: in vivo; conditions: APP/PS1ΔE9 mice, 50 μg/mouse RO 3 times a week for 6 weeks, p < 0.05
Outline: as §1

U251 astrocytes [6] = test: Secretion of ApoE, human ApoE ELISA of media; type: cell-based; conditions: no ox-PAPC or oAβ42, ApoE in media by ELISA, n = 6
[7] = Tissue bioavailability: 14C-labeled peptide in brain; type: in vivo, mouse; conditions: 14C-labeled peptide via tail vein, brain at 6 h

Substance: Ac-LRKLRKRLLRDWLKAFYDKVAEKLKEAF-NH2 [Ac-hE18A-NH2]
- change in plasma cholesterol levels compared to baseline ([1]; retro-orbital (RO), 5 min): 52 ± 3%
- change in plasma cholesterol levels compared to baseline ([1]; retro-orbital (RO), 5 h): 17.2 ± 2%
- change in plasma cholesterol levels compared to baseline ([1]; tail vein, 5 min): 52 ± 4%
- change in plasma cholesterol levels compared to baseline ([1]; tail vein, 5 h): 14 ± 1%
- IL-6 level in TBS soluble fraction of brain homogenate versus control (IL-6): decreased significantly
- reduction in the amount of activated microglia (Iba-1 staining) [2]: 13%
- number of Iba-1 immunopositive activated microglia versus saline ([2]; p < 0.05): significantly reduced
- half-life in plasma, rapid phase [3]: 1.6 min
- half-life in plasma, slow phase [3]: 96.6 min
- toxicity (cell viability) compared to control (U251 astrocytes [4]): no toxicity
- plasma cholesterol at baseline [5]: 165.3 ± 10.3 mg/dL
- TNF-α level in TBS soluble fraction of brain homogenate versus control (TNF-α): decreased significantly
- enhancement of ApoE secretion by peptide by itself (U251 astrocytes [6]): about 25%
- peptide crossing BBB, fraction of the injected dose [7]: 0.13 % of the injected dose
